Assay results collected from several papers.
Each line is one published result; the experiments were not run side by side.
Target: RAF proto-oncogene serine/threonine-protein kinase (RAF1, Homo sapiens, UniProt P04049)

Cc1cnn2ncc(-c3ccnc(N(C)C)n3)c2c1  remaining binding (binding; 1 µM): 100%
O=C(NCCCN1CCOCC1)c1ccc(Nc2nccc(-c3cc4ccccc4s3)n2)cc1  remaining binding (binding, competition with immobilised ligand; 1 µM): 65%
FC(F)(F)Oc1cccc(-c2cnc3ccc(-c4ccncc4)nn23)c1  remaining binding (cell-free assay, competition with immobilised ligand; 5 µM): 71%
N#Cc1ccccc1CSc1nnc2c(n1)[nH]c1ccccc12  remaining binding (binding, competition with immobilised ligand; 10 µM): 100%
O=C(Nc1c[nH]nc1C(=O)NC1CCNCC1)c1cc(F)cc(F)c1  remaining binding (binding, competition with immobilised ligand; 1 µM): 100%
c1cncc(-c2cccc(Nc3nccc(NC4CCCCC4)n3)c2)c1  remaining binding (binding, competition with immobilised ligand; 10 µM): 94%
Cn1nc(C(=O)NCc2ccc(C(=O)O)cc2)cc1-c1ccc2[nH]ccc2c1  remaining binding (cell-free assay, competition with immobilised ligand; 0.1 µM): 70%
C[C@@H](c1ccc(-n2cnc3c(N)ncnc32)cc1)N1CCc2nn(C)c(Cc3ccccc3)c2C1=O  remaining binding (binding, competition with immobilised ligand; 0.1 µM): 93%
O=C(N1CCS(=O)(=O)CC1)N1C[C@H](c2ccc(OC(F)(F)F)cc2)C[C@H](c2nc(C3CC3)no2)C1  remaining binding (cell-free assay, competition with immobilised ligand; 1 µM): 100%
C[C@H]1CCN(c2nccc(-c3cnn4ncccc34)n2)C1  remaining binding (binding; 1 µM): 90%
O=C(c1ccc(Nc2ncc(Cl)c(-c3ccc(Cl)s3)n2)cc1)N1CCC(N2CCCC2)CC1  remaining binding (binding, competition with immobilised ligand; 1 µM): 45%
CC(=O)C1=C(C)N(c2cccc(C(F)(F)F)c2)C(=O)N[C@@H]1c1ccc(C#N)nc1  remaining binding (cell-free assay, competition with immobilised ligand; 1 µM): 100%
CN(C)c1nccc(-c2cnn3ncccc23)n1  remaining binding (binding; 1 µM): 100%
Cn1cc(Cl)c2c(Oc3c(F)cc(Nc4cc(Cl)nc(N)n4)cc3F)ccnc21  remaining binding (cell-free assay, competition with immobilised ligand; 0.1 µM): 91%
N[C@@H]1CCN(c2nccc(-c3cnn4ncccc34)n2)C1  remaining binding (binding; 1 µM): 80%
COc1cc(-c2cn(C3CCc4c(F)cccc4N(CC(F)(F)F)C3=O)nn2)ccc1-n1cnc(C)c1 (stereo not drawn)  remaining binding (cell-free assay, competition with immobilised ligand; 1 µM): 100%
CNC(=O)[C@@H]1CC[C@@H](n2c(-c3ccc4cnccc4c3)nc3ccc(C(=O)NCc4cccc(C(N)=O)c4)cc32)C1  remaining binding (binding, competition with immobilised ligand; 1 µM): 82%
CN(C)c1ncc(F)c(-c2cnn3ncccc23)n1  remaining binding (binding; 1 µM): 96%
C[C@@H]1CN(c2ccc3ncc(-c4ccc5[nH]nc(C6CC6)c5c4)n3n2)C[C@H](C)O1  remaining binding (binding, competition with immobilised ligand; 0.5 µM): 100%
COc1cnc(Nc2cccc(S(N)(=O)=O)c2)nc1N1CCN(c2ccccc2)C(=O)C1  remaining binding (binding, competition with immobilised ligand; 1 µM): 98%
CN(CCCC(F)(F)F)c1nccc(-c2cnn3ncccc23)n1  remaining binding (binding; 1 µM): 83%
CN(c1ccnc(CNc2nc(Nc3ccc4c(c3)CC(=O)N4)ncc2C(F)(F)F)n1)S(C)(=O)=O  remaining binding (cell-free assay, competition with immobilised ligand; 1 µM): 85%
COc1ccnn2ncc(-c3ccnc(N(C)C)n3)c12  remaining binding (binding; 1 µM): 100%
Cc1nccc(COC(=O)N2C[C@@H]3[C@@H](CNC(=O)c4ccc5[nH]nnc5c4)[C@@H]3C2)n1  remaining binding (cell-free assay, competition with immobilised ligand; 1 µM): 94%
